Here are results for three molecules from ChEMBL document CHEMBL5653631, “A Potent and Selective ULK1 Inhibitor Suppresses Autophagy and Sensitizes Cancer Cells to Nutrient Stress” (iScience, 2018).

Assay [1] addresses Protein kinase C gamma type (Homo sapiens) (UniProt P05129). The assay is described as follows: Inhibition of human recombinant PKCg at 40 nM in presence of ATP by radiometric assay relative to control.
The target of assay [2] is Death-associated protein kinase 1 (Homo sapiens) (UniProt P53355). The assay can be described thus: Inhibition of human recombinant DAPK1 at 40 nM in presence of ATP by radiometric assay relative to control.
For assay [3], the target named is Serine/threonine-protein kinase PAK 5 (Homo sapiens) (UniProt Q9P286). The assay is described as follows: Inhibition of human recombinant PAK5 at 40 nM in presence of ATP by radiometric assay relative to control.
In assay [4] the target is Vascular endothelial growth factor receptor 1 (Homo sapiens) (UniProt P17948). The assay can be described thus: Inhibition of human recombinant FLT1 at 40 nM related to control ULK1.
Assay [5] concerns the target 5'-AMP-activated protein kinase catalytic subunit alpha-2 (Homo sapiens) (UniProt P54646). The assay can be described thus: Inhibition of human recombinant AMPKa2 at 40 nM related to control ULK1. The gist of the method: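 Radiometric activity assays in a panel of 327 human recombinant kinases, each run in duplicate at one inhibitor concentration. Activity remaining is expressed as percent of vehicle control, and percent inhibition is calculated as 100% minus percent activity remaining.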

Assay [6] has as its target T1, Activin receptor type-1 (Homo sapiens) (UniProt Q04771).
T1 sequence (whole entry): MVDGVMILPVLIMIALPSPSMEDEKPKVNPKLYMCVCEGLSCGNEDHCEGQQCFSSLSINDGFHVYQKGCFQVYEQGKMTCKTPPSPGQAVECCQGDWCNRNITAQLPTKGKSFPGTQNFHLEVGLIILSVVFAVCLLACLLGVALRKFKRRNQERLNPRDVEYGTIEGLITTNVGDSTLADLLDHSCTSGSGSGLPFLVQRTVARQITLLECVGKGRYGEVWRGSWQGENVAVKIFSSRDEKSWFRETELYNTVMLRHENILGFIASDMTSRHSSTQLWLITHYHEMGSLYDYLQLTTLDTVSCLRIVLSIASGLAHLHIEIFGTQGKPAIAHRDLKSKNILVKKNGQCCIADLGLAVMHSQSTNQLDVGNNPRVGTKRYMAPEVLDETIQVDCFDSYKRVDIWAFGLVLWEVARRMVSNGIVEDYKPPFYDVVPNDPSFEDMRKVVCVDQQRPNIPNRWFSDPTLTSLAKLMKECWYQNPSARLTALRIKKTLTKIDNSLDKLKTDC
The assay is described as follows: Inhibition of human recombinant ALK2 at 40 nM in presence of ATP by radiometric assay relative to control. Put shortly:
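Panel of 327 recombinant human kinases, each assayed in vitro by radiometric activity assay in duplicate at a single inhibitor concentration per compound, chosen with reference to its ULK1 inhibition. Activity remaining was expressed as percent of vehicle control, and percent inhibition was calculated as 100 minus percent activity remaining.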

For assay [7], the target named is Serine/threonine-protein kinase MAK (Homo sapiens) (UniProt P20794). The assay is described as follows: Inhibition of human recombinant MAK at 500 nM in presence of ATP by radiometric assay relative to control.
The target in assay [8] is T2, Eukaryotic elongation factor 2 kinase (Homo sapiens) (UniProt O00418).
T2 sequence (whole entry): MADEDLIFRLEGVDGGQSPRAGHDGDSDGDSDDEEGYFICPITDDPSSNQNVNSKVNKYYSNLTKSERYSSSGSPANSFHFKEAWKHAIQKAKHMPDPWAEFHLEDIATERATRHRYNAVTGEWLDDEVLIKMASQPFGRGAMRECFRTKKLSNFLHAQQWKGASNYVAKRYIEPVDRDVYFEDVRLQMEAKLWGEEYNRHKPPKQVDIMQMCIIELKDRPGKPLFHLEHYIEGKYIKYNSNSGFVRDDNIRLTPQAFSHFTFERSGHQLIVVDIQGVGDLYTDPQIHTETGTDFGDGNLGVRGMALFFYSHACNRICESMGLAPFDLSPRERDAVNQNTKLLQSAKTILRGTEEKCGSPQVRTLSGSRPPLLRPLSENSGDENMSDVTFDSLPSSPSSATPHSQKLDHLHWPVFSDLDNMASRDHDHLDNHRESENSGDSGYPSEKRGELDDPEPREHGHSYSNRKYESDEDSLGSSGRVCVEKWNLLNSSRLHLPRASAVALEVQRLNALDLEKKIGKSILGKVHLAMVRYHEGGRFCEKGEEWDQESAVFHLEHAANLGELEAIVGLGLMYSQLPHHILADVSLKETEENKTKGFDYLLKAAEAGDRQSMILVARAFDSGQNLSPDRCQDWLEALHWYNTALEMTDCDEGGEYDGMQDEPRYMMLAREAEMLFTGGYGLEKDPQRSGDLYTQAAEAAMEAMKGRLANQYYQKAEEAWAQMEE
The assay can be described thus: Inhibition of human recombinant eEF2K at 500 nM in presence of ATP by radiometric assay relative to control.

For assay [9], the target named is Phosphorylase b kinase gamma catalytic chain, skeletal muscle/heart isoform (Homo sapiens) (UniProt Q16816). The assay is described as follows: Inhibition of human recombinant PHKg1 at 500 nM related to control ULK1.
The target in assay [10] is Serine/threonine-protein kinase VRK2 (Homo sapiens) (UniProt Q86Y07). The assay is described as follows: Inhibition of human recombinant VRK2 at 500 nM in presence of ATP by radiometric assay relative to control.
Assay [11] deals with Vascular endothelial growth factor receptor 3 (Homo sapiens) (UniProt P35916). The assay can be described thus: Inhibition of human recombinant FLT4 at 15 nM related to control ULK1.
In assay [12] the target is Serine/threonine-protein kinase B-raf (Homo sapiens) (UniProt P15056). The assay is described as follows: Inhibition of human recombinant BRAF at 15 nM in presence of ATP by radiometric assay relative to control. The gist of the method: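 Part of a radiometric in vitro activity panel of 327 recombinant human kinases. Each kinase was tested in duplicate at one inhibitor concentration. Activity remaining was expressed as a percentage of the vehicle control, and percent inhibition was taken as 100 minus that value.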

The target in assay [13] is T3, Testis-specific serine/threonine-protein kinase 4 (Homo sapiens) (UniProt Q6SA08).
T3 sequence (whole entry): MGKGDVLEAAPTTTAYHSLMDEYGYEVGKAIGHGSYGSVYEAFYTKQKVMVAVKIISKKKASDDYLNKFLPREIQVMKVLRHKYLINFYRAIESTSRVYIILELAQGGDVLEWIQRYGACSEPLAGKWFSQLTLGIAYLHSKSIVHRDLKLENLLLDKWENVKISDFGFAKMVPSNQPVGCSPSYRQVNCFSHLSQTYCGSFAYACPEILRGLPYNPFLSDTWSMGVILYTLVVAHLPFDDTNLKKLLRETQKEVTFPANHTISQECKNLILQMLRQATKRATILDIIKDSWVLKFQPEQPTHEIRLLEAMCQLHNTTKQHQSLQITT
The assay is described as follows: Inhibition of human recombinant TSSK4 at 15 nM related to control ULK1.

In assay [14] the target is Dual specificity mitogen-activated protein kinase kinase 2 (Homo sapiens) (UniProt P36507). The assay is described as follows: Inhibition of human recombinant MAP2K2 at 15 nM in presence of ATP by radiometric assay relative to control.
The target of assay [15] is Ribosomal protein S6 kinase alpha-3 (Homo sapiens) (UniProt P51812). The assay is described as follows: Inhibition of human recombinant RSK2 at 15 nM related to control ULK1.
Sequence of Ribosomal protein S6 kinase alpha-3 (Homo sapiens) (P51812 whole entry): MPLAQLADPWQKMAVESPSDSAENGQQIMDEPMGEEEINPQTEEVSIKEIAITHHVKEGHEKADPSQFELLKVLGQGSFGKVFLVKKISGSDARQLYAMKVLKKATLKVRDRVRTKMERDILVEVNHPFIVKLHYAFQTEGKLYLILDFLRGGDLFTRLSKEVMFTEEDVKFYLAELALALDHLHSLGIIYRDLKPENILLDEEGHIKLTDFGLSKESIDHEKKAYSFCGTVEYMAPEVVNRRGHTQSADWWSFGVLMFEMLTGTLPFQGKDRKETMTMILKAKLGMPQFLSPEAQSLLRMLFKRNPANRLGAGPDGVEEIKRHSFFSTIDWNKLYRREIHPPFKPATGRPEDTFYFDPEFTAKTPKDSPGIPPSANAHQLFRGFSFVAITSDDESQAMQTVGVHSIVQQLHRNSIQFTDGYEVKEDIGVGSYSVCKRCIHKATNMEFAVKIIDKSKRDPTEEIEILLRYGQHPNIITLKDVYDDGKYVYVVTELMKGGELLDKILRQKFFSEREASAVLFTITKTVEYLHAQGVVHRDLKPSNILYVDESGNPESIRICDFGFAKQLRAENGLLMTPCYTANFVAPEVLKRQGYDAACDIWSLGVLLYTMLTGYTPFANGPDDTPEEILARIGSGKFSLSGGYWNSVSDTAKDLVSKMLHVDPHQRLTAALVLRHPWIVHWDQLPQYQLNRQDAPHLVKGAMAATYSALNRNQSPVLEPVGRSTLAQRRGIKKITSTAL

Sequence of Death-associated protein kinase 1 (Homo sapiens) (P53355 whole entry, looked up): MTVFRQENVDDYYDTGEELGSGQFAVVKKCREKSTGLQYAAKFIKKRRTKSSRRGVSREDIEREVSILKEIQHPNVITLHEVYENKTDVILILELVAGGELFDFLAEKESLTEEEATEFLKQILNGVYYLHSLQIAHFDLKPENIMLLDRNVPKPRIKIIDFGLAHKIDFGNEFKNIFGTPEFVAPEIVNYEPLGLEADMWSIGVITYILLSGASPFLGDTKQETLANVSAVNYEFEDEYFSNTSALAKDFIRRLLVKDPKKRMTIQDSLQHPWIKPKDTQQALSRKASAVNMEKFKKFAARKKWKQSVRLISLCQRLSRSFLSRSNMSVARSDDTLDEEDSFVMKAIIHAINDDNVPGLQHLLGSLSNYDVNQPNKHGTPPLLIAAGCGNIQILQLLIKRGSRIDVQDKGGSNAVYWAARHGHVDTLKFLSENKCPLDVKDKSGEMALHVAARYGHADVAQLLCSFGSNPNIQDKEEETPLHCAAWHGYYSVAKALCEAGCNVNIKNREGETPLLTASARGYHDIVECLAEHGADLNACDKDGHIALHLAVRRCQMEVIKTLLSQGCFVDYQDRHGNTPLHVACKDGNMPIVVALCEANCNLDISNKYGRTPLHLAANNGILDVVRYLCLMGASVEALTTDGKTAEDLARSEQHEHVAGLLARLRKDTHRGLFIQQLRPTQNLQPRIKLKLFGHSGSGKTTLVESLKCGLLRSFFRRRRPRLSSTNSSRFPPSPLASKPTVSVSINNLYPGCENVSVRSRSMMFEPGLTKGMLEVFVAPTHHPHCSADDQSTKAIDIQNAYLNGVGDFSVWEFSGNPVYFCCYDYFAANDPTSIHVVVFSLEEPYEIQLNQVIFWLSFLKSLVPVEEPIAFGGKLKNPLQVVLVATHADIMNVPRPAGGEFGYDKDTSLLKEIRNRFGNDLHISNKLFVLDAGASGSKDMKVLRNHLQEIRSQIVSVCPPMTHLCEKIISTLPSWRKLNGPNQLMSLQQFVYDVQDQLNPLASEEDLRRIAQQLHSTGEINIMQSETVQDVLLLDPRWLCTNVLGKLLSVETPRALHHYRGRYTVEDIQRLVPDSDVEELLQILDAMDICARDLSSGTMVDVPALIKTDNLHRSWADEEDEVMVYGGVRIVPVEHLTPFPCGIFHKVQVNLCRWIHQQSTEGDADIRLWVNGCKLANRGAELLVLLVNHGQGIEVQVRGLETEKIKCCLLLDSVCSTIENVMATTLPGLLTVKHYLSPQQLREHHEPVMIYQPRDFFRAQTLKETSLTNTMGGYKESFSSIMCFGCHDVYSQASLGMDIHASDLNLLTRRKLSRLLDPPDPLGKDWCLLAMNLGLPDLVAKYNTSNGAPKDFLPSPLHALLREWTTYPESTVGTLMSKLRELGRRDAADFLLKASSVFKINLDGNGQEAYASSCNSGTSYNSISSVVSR
Sequence of Vascular endothelial growth factor receptor 1 (Homo sapiens) (P17948 whole entry): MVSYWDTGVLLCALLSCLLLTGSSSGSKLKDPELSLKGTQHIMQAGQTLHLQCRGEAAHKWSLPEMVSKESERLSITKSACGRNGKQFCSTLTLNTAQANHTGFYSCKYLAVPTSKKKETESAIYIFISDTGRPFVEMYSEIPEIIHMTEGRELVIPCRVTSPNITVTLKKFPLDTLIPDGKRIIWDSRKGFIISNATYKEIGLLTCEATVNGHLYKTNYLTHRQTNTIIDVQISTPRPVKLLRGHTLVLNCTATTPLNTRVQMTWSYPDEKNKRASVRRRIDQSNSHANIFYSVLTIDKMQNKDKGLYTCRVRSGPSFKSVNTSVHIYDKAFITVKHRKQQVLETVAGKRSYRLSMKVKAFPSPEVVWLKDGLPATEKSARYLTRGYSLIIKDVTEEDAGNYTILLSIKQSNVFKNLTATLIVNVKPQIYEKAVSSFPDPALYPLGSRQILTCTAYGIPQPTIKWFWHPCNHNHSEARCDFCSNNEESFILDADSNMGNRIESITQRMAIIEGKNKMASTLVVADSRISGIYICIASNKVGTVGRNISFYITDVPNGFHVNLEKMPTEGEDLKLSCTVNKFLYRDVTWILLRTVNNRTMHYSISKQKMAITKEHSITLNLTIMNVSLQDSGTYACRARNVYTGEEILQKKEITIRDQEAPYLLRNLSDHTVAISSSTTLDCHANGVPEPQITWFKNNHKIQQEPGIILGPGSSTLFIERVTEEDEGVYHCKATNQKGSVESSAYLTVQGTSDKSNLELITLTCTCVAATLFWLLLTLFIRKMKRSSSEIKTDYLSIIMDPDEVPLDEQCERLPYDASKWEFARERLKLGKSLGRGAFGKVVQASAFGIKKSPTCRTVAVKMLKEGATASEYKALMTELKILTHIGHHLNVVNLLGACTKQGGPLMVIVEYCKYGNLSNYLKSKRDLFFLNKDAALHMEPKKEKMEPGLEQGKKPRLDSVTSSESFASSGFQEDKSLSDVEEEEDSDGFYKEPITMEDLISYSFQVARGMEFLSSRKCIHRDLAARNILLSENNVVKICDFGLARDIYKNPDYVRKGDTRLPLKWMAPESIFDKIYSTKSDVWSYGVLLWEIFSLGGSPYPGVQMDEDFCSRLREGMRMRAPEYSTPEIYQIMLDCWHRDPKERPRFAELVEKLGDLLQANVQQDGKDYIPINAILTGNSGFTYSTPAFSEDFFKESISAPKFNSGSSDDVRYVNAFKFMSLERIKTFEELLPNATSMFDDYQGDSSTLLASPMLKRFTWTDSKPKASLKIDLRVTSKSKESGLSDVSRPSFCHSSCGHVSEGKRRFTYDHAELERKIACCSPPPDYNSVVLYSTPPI
Sequence of Serine/threonine-protein kinase MAK (Homo sapiens) (P20794 whole entry, looked up): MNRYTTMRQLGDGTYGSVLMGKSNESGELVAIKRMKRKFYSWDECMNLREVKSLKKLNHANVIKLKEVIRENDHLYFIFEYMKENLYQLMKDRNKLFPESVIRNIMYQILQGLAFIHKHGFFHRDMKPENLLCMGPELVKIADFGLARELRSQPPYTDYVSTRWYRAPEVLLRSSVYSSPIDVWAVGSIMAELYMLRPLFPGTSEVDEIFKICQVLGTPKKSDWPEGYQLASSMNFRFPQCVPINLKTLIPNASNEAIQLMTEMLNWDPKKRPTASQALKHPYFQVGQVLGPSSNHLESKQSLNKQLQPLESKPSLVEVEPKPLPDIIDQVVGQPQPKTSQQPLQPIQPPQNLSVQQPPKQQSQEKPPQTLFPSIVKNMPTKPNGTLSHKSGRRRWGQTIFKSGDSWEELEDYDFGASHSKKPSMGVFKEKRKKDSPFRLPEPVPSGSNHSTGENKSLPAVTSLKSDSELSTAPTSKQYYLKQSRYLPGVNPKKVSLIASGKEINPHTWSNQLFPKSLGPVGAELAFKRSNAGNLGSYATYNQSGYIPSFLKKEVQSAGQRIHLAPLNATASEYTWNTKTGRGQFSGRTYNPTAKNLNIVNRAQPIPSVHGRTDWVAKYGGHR
Sequence of Serine/threonine-protein kinase PAK 5 (Homo sapiens) (Q9P286 whole entry, looked up): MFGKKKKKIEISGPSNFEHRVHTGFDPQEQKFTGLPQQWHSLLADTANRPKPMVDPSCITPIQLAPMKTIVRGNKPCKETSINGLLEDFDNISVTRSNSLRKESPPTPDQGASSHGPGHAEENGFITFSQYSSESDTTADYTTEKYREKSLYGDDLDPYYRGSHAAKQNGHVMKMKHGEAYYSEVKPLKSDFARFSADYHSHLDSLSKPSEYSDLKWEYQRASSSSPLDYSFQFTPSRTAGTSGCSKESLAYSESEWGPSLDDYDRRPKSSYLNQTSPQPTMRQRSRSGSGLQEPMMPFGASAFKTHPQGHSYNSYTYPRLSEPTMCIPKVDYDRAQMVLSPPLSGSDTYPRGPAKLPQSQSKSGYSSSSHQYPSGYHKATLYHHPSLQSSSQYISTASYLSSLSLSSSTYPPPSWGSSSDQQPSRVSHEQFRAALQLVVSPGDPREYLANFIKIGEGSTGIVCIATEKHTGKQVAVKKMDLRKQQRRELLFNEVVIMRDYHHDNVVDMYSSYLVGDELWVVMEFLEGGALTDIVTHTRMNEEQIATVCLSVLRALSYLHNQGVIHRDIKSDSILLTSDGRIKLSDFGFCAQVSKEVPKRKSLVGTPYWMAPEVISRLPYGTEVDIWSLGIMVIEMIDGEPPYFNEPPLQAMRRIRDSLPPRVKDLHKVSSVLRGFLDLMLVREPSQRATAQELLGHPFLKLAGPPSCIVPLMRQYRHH

`O=C(N[C@@H](C1CC1)C(F)(F)F)c1cc(-c2cnn3cc(-c4ccc(F)cc4)cnc23)cs1`: the inhibition in assay [1] is 0%; in assay [2] it was 0%; in assay [3], 0%; in assay [6], 56%. The values for the fold change (FC) in [4] and in [5] were 0.25 and 0.1, respectively.

`CNC(=O)c1ccccc1Oc1nc(Nc2cc(OC)c(OC)c(OC)c2)ncc1Br`: the inhibition is 36% in assay [7], 14% in [8] and 23% in assay [10]. Moreover, the fold change (FC) in assay [9] was found to be 0.31.

In the case of `CC(C)[C@H](NC(=O)c1cc(-c2cnn3cc(-c4ccc(OCCN5CCCCC5)cc4)cnc23)cs1)C(F)(F)F`, the results for the fold change (FC) in assay [11], in [13] and in [15] were 0.4, 0 and 0, respectively. Also, the inhibition was determined as 11% in assay [12] and 0% in assay [14].

For orientation: inhibition means the share of the control response that was lost under treatment.
